# Screening data: PubChem BioAssay, several laboratories
# Compounds with a hit are over-represented: about 1.9% of the library has one in this group of screens.
# Rpn11 inh = Rpn11 (human) deubiquitinase inhibition; O00487; human 26S proteasome, Ub4-pepOG fluorescence polarization; 20S core pre-blocked with epoxomicin; inhibition, % at 20 µM; actives 0.59% (n = 360,000); AID 588493;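 active means inhibition at 20 µM, scaled to each plate's controls, above about 33%, limit read from the data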
# Rin1 Abl inh = inhibitors of human Rin1-Abl protein interaction. actives 0.4% (n = 360,000). TR-FRET Rin1/Abl binding, biochemical. inhibition, % at 7.35 µM; in the data active means inhibition above about 5%, passing the limit was not always enough
# ABHD5 PLIN5 PPI = inhibitors of human ABHD5-perilipin-5 interaction; Q00G26+Q8WTS1; Split G. princeps luciferase complementation, luminescence, 4 h; inhibition, % at 4 µM; actives 0.78% (n = 360,000); AID 602281;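 active means inhibition above the mean inhibition across every tested compound plus 3 SD, cut at about 22% in these data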;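 further: 0% = DMSO only wells and the 100% control is not disclosed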
# Xi reactivation = X-chromosome reactivation activator; XiGFP mouse fibroblasts, % GFP-positive cells imaging, 3 d; cells co-treated with 5-aza-dC sensitizer; scaled so ellipticine positive control = 100%; activation, % at 7.58 µM; actives 0.055% (n = 360,000);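 active means mean normalized replicate activation at least 10% and every replicate at or above 10%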;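 further: 0% = median of on-plate neutral control wells and 100% = ellipticine 6 µM median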
#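 Material: SV40-immortalized XiGFP fibroblast cells, line 68-5-11 | Buffer or medium: DMEM containing 5-aza-dC | Dosing: One concentration, pinned | Times: 3 d treatment, 15 min room-temperature fixation | Controls: Ellipticine 6 µM positive control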
# NadD block = inhibitors of Staphylococcus aureus NadD; purified NadD enzyme, colorimetric absorbance read-out; inhibition, % at 20 µM; actives 0.78% (n = 360,000); in the data active means inhibition above about 26%
# Rin1-Abl confirm = Rin1-Abl interaction inhibition confirmation | shares compounds with Rin1 Abl inh | TR-FRET Rin1-Abl binding, purified proteins | inhibition, % at 7.35 µM | actives 49% (n = 1,300) | AID 602124
# GFP quencher = GFP fluorescence interference artifact | shares compounds with Rin1 Abl inh | inhibitors/quenchers counterscreen | inhibition, % at 6.75 µM | actives 8.5% (n = 1,300) | AID 602125;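 further: ABL1-eGFP fusion protein alone without its partner RIN1-SBP; 0% = protein with vehicle and 100% = wells lacking protein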
# An asterisk follows results filed as active; · = not tested or not shown. Unless noted, no stated cut-off is given here; in the data, active means inhibition above about 6.5%; inactive means the rest.
SMILES,Rpn11 inh,Rin1 Abl inh,ABHD5 PLIN5 PPI,Xi reactivation,NadD block,Rin1-Abl confirm,GFP quencher
COc1ccc(NC(=O)CSc2nc(N)cc(=O)[nH]2)cc1S(=O)(=O)N1CCCCC1,3.7,10.7*,3.5,0.0,-4.4,7.7*,0.0
O=C(C(Cl)Cl)N1CCN(Cc2ccc3c(c2)OCO3)CC1,-4.7,6.9*,5.0,0.1,-2.4,3.0,2.0
COC(=O)COc1c(/C=C\c2nc(O)c([N+](=O)[O-])c(=O)[nH]2)cccc1OC,-0.2,-0.8,18.1,0.2,-3.4,·,·
CCN(CC)Cc1cc(O)c(CN(CC)CC)cc1O,-35.9,11.0*,11.4,-0.2,31.0*,0.6,5.2
CCOC(=O)N1CCc2c(sc(NC(=O)CN3CCN(C)CC3)c2C(=O)Nc2ccccc2)C1,20.6,-0.6,1.4,0.1,-8.3,·,·
CCn1c(SCc2ccc(C(=O)OC)o2)nnc1-c1c[nH]c2ccccc12,5.8,13.6*,5.1,0.1,3.2,10.6*,-0.1
OC[C@H]1[C@@H](c2ccccc2)C2(CN(CC3CC3)C2)N1Cc1nccs1,·,·,·,0.0,·,·,·
C[C@@H]1CN([C@@H](C)CO)C(=O)Cc2cc(NC(=O)CCN3CCOCC3)ccc2O[C@H]1CN(C)Cc1ccc(-c2ccccc2)cc1,·,·,·,0.2,·,·,·
CC(=O)Oc1oc(-c2ccccc2)nc1C=Nc1ccc(N(C)C)cc1,18.8,2.1,0.6,0.0,-3.3,·,·
COc1ccc(C(=O)/C=C/c2ccc(C)cc2)c(OC(=O)c2ccc([N+](=O)[O-])cc2)c1,3.1,-2.5,2.9,·,-9.6,·,·
COc1ccc(C2C3=C(CC(C)(C)CC3=O)Oc3ncn(CCCn4ccnc4)c(=N)c32)cc1 (stereo not drawn),-5.3,4.5*,-5.4,·,-6.1,10.3*,0.1
Cc1c(F)cccc1NS(=O)(=O)c1ccc2c(c1)c(=O)n(C)c(=O)n2C,-6.5,10.3*,-9.6,0.0,-2.2,2.2,-0.8
C[C@@H]1CN([C@@H](C)CO)C(=O)c2cc(NS(=O)(=O)c3cccs3)ccc2O[C@@H](C)CCCCO[C@@H]1CN(C)C(=O)Nc1ccc(F)cc1,·,·,·,-0.7,·,·,·
CC1CCCCN1S(=O)(=O)c1ccc(C(=O)Nc2nnc(C3=COCCO3)o2)cc1 (stereo not drawn),2.9,7.8*,-0.4,0.0,8.4,0.7,-1.3
COc1ccc(-c2c(C#N)c(SCC(=O)c3cc4ccccc4oc3=O)nc(C)c2C(=O)Nc2ccccc2)cc1,13.1,2.5,-2.9,-0.1,29.8,·,·
COc1ccc(Cc2ccccc2C(=O)O)cc1,-5.4,1.8,3.6,0.0,-5.4,·,·
CCOC(=O)C1=C(C)N=c2s/c(=C/c3ccc(OCC(=O)O)cc3)c(=O)n2C1c1ccc(OC)cc1OC (stereo not drawn),18.1,-2.0,-15.5,0.1,13.7,·,·
C[C@@H]1CN([C@@H](C)CO)S(=O)(=O)c2ccc(C#CC3CC3)cc2O[C@H]1CN(C)C(=O)Nc1cc(F)ccc1F,·,·,·,-0.9,·,·,·
C[C@H]1CN([C@@H](C)CO)C(=O)c2cccc(NC(=O)c3cnccn3)c2O[C@H]1CN(C)Cc1ccc2c(c1)OCO2,·,·,·,0.1,·,·,·
C/C=C/c1cnc2c(c1)C(=O)N([C@H](C)CO)C[C@@H](C)[C@H](CN(C)Cc1ccccc1F)O2,·,·,·,0.1,·,·,·
COc1ccc(NC(=O)N(C)C[C@@H]2Oc3ccc(NC(=O)Cc4cn(C)c5ccccc45)cc3C(=O)N([C@@H](C)CO)C[C@H]2C)cc1,·,·,·,0.3,·,·,·
O=C(COC(=O)c1ccc([N+](=O)[O-])cc1Cl)Nc1cccnc1Cl,5.1,8.7*,2.8,0.0,1.1,2.7,0.4
O=C(c1ccc(Cl)c(Cl)c1)N1CCC(=O)N(C(COCc2cccc(C(F)(F)F)c2)Cc2ccccc2)CC1 (stereo not drawn),14.5,23.4*,2.0,0.0,-1.6,23.9*,-0.9
CC(=O)Nc1cc(OC(C)=O)c2nonc2c1OC(C)=O,3.6,16.0*,17.6,·,3.4,0.4,4.6
